In ChEMBL document CHEMBL5705888, “Substrate specificity and inhibitors of LRRK2, a protein kinase mutated in Parkinson's disease” (Biochem J, 2009):
Calls of active or inactive are those of the source. The rule behind the calls is not given here.

Legend:
[1] = target: Ribosomal protein S6 kinase beta-1 (Homo sapiens) (UniProt P23443); test: Residual activity of S6K1 (unknown origin) at 10 uM incubated for 30 mins in presence of [gamma-33P]ATP by multidrop micro reagent based assay relative to control
[2] = target: Ribosomal protein S6 kinase alpha-1 (Homo sapiens) (UniProt Q15418); test: Inhibition of RSK1 (unknown origin) at 10 uM incubated for 30 mins in presence of [gamma-33P]ATP by multidrop micro reagent based assay relative to control
Sequence of Ribosomal protein S6 kinase alpha-1 (Homo sapiens) (Q15418 whole entry): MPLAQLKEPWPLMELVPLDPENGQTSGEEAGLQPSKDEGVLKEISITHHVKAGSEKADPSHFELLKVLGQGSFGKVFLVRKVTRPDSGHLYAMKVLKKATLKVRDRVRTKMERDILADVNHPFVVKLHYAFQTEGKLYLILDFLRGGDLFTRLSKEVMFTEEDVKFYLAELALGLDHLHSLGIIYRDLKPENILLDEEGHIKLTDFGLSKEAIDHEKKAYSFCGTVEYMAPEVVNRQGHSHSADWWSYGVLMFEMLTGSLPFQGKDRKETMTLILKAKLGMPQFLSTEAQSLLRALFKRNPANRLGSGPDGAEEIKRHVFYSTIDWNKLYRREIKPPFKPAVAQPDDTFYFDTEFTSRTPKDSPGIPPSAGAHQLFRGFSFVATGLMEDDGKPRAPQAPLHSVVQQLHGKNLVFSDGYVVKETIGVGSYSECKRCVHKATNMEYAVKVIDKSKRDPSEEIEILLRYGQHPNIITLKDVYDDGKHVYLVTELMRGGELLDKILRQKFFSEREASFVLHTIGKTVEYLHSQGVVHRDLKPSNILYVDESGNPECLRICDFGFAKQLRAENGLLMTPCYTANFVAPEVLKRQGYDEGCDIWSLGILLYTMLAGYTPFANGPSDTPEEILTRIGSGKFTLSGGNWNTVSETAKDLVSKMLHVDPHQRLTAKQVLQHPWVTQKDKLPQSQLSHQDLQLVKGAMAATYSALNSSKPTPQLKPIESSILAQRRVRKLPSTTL
In short: (§1)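 Single-concentration screen across a panel of 85 protein kinases. Activity is expressed as a percentage of control incubations run without inhibitor.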

[3] = target: Ribosomal protein S6 kinase alpha-5 (Homo sapiens) (UniProt O75582); test: Inhibition of MSK1 (unknown origin) at 10 uM incubated for 30 mins in presence of [gamma-33P]ATP by multidrop micro reagent based assay relative to control
In short: as §1

[4] = target: Protein kinase C alpha type (Homo sapiens) (UniProt P17252); test: Inhibition of PKCalpha (unknown origin) at 10 uM incubated for 30 mins in presence of [gamma-33P]ATP by multidrop micro reagent based assay relative to control; values are per cent of control
[5] = target: Serine/threonine-protein kinase D1 (Homo sapiens) (UniProt Q15139); test: Residual activity of PKD1 (unknown origin) at 10 uM incubated for 30 mins in presence of [gamma-33P]ATP by multidrop micro reagent based assay relative to control
[6] = target: Insulin receptor (Homo sapiens) (UniProt P06213); test: Inhibition of His-tagged IR (unknown origin) at 10 uM incubated for 30 mins in presence of [gamma-33P]ATP by multidrop micro reagent based assay relative to control
[7] = target: T1, Dual specificity tyrosine-phosphorylation-regulated kinase 3 (Homo sapiens) (UniProt O43781); test: Inhibition of DYRK3 (unknown origin) at 10 uM incubated for 30 mins in presence of [gamma-33P]ATP by multidrop micro reagent based assay relative to control
T1 sequence (whole entry): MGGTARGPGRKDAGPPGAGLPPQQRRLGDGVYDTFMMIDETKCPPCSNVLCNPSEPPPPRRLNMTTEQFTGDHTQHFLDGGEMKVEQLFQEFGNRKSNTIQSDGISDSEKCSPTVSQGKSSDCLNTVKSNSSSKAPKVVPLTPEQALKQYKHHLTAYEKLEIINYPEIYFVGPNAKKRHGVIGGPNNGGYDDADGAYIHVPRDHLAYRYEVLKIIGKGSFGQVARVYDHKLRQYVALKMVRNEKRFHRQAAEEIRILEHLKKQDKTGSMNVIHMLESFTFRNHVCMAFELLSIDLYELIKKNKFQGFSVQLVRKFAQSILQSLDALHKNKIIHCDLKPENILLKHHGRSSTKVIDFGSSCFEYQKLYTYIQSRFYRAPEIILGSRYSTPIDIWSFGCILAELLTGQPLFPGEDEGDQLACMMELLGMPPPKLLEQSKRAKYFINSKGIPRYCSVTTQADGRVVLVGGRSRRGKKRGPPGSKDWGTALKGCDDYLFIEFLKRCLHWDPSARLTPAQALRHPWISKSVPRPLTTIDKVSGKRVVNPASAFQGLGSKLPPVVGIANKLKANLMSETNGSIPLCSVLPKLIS

Homo sapiens = species on record: Homo sapiens; test: Inhibition of CDK2/cyclin A (unknown origin) at 10 uM incubated for 30 mins in presence of [gamma-33P]ATP by multidrop micro reagent based assay relative to control
[8] = target: Misshapen-like kinase 1 (Homo sapiens) (UniProt Q8N4C8); test: Inhibition of MINK1 (unknown origin) at 10 uM incubated for 30 mins in presence of [gamma-33P]ATP by multidrop micro reagent based assay relative to control; values are per cent of control
Sequence of Misshapen-like kinase 1 (Homo sapiens) (Q8N4C8 whole entry, looked up): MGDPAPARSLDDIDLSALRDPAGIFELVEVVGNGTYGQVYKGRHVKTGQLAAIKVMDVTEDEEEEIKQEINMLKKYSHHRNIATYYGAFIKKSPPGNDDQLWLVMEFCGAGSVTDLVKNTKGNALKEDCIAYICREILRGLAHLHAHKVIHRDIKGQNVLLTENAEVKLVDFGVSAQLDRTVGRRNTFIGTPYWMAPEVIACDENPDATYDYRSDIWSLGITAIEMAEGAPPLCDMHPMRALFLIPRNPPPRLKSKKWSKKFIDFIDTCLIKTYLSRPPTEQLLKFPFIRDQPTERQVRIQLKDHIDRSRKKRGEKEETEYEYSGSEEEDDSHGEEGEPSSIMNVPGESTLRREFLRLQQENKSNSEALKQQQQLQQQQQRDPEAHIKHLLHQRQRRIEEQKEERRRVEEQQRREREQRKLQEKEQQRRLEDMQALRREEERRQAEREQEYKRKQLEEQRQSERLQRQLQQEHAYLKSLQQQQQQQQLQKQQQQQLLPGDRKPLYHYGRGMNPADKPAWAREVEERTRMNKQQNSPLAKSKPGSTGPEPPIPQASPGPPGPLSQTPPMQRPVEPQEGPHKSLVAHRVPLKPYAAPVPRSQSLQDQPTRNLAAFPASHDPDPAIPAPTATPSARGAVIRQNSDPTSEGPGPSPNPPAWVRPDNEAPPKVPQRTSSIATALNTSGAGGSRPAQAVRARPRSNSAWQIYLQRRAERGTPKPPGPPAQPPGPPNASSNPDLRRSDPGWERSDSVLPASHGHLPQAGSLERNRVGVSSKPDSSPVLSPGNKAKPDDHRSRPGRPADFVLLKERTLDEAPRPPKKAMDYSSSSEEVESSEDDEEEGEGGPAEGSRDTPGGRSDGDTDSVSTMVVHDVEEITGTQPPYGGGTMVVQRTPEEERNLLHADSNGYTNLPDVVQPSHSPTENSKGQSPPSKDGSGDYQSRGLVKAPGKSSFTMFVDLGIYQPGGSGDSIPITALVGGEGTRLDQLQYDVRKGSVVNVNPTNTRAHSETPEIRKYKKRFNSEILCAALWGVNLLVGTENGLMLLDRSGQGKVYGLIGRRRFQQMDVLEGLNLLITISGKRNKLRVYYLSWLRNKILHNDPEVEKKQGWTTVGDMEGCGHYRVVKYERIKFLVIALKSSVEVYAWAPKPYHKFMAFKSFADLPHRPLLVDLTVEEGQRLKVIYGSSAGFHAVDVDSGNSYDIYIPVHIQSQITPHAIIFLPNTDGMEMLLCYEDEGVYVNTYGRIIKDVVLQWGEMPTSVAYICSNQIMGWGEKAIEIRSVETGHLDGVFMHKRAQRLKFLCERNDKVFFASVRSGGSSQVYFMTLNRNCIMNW

[9] = target: Leucine-rich repeat serine/threonine-protein kinase 2 (Mus musculus) (UniProt Q5S006); test: Inhibition of LRRK2 in mouse Swiss-3T3 cells at 0.3 uM using Nictide as substrate by immunoblot analysis; assay type: cell-based
Sequence of Leucine-rich repeat serine/threonine-protein kinase 2 (Mus musculus) (Q5S006 whole entry): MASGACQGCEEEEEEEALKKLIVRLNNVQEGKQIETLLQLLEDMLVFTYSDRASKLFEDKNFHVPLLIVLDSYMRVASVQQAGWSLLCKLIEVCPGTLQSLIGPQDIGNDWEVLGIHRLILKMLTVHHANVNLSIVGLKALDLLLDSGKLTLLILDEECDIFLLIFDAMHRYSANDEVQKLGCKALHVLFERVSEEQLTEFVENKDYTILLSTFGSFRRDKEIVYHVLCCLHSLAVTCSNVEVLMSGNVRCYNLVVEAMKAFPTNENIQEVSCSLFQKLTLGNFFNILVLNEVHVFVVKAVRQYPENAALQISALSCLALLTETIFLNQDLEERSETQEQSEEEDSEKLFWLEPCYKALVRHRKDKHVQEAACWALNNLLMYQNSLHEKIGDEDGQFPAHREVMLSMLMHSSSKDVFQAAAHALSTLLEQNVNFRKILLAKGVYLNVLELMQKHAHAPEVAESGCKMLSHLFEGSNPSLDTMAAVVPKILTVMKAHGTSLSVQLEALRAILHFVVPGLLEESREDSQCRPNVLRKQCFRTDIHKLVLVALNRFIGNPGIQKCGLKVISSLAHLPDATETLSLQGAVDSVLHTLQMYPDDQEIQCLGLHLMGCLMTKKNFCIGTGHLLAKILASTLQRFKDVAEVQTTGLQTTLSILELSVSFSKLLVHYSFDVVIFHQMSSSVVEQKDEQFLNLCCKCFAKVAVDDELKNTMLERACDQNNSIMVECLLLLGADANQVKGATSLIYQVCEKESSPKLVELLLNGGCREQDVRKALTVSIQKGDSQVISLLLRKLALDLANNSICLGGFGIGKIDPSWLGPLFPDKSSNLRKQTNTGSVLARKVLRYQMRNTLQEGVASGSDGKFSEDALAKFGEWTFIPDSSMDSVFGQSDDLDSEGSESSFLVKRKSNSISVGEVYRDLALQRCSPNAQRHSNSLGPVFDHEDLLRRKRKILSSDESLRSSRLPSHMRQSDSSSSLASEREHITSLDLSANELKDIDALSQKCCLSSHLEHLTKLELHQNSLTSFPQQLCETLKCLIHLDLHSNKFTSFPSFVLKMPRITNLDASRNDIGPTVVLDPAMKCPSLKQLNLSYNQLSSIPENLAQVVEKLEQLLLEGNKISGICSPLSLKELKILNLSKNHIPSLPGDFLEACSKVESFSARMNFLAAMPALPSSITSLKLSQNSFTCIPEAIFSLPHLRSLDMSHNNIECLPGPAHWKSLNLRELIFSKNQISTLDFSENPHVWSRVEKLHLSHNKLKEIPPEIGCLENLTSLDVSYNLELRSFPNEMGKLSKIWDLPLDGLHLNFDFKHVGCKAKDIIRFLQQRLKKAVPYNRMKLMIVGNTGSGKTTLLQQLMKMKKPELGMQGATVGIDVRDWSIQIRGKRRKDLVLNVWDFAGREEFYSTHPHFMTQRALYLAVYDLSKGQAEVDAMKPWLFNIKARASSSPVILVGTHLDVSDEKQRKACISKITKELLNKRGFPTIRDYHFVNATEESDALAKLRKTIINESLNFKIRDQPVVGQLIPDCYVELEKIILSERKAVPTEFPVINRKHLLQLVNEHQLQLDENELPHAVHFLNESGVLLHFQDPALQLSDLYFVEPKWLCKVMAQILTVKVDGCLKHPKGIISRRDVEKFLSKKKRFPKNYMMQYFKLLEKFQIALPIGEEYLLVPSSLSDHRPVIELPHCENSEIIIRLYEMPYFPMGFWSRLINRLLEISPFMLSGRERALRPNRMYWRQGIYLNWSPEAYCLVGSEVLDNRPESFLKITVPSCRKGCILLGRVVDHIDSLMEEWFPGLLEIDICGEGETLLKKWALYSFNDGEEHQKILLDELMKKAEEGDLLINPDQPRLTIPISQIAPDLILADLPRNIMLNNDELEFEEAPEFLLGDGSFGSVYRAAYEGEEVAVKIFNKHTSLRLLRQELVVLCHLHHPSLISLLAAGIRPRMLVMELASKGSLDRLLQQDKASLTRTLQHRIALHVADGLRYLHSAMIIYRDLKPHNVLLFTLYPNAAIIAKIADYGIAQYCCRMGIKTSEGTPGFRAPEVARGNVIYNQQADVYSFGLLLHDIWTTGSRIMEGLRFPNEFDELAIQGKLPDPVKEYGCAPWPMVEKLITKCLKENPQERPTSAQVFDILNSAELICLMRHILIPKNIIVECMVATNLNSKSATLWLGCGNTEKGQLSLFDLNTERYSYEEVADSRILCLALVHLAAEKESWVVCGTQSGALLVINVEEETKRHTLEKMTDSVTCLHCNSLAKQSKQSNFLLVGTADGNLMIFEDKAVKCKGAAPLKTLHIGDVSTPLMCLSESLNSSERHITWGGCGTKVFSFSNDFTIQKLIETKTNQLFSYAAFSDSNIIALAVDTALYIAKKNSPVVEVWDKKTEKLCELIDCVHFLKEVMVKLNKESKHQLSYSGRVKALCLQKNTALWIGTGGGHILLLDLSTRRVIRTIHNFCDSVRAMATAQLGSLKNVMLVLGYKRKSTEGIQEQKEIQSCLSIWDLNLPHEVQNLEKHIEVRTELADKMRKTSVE

[10] = target: Misshapen-like kinase 1 (Homo sapiens) (UniProt Q8N4C8); test: Inhibition of MINK1 (unknown origin) at 0.1 uM incubated for 30 mins in presence of [gamma-33P]ATP by multidrop micro reagent based assay relative to control
[11] = target: Leucine-rich repeat serine/threonine-protein kinase 2 (Mus musculus) (UniProt Q5S006); test: Inhibition of LRRK2 in mouse Swiss-3T3 cells at 2 uM using Nictide as substrate by immunoblot analysis; assay type: cell-based
[12] = target: Serine/threonine-protein kinase pim-2 (Homo sapiens) (UniProt Q9P1W9); test: Inhibition of PIM2 (unknown origin) at 1 uM incubated for 30 mins in presence of [gamma-33P]ATP by multidrop micro reagent based assay relative to control; values are per cent of control
Sequence of Serine/threonine-protein kinase pim-2 (Homo sapiens) (Q9P1W9 whole entry, looked up): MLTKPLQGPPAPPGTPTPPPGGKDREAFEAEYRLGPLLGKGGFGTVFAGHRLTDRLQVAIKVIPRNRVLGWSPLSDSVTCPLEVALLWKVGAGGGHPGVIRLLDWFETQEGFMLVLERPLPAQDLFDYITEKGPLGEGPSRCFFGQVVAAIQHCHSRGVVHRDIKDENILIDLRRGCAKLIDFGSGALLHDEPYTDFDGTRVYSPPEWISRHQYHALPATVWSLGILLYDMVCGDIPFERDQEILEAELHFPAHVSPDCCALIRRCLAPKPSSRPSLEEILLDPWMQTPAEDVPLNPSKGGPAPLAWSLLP

[13] = target: Serine/threonine-protein kinase Chk1 (Homo sapiens) (UniProt O14757); test: Inhibition of CHK1 (unknown origin) at 1 uM incubated for 30 mins in presence of [gamma-33P]ATP by multidrop micro reagent based assay relative to control; values are per cent of control
[14] = target: Homeodomain-interacting protein kinase 2 (Homo sapiens) (UniProt Q9H2X6); test: Inhibition of HIPK2 (unknown origin) at 1 uM incubated for 30 mins in presence of [gamma-33P]ATP by multidrop micro reagent based assay relative to control; values are per cent of control
[15] = target: Leucine-rich repeat serine/threonine-protein kinase 2 (Homo sapiens, UniProt Q5S007); test: Inhibition of LRRK2 in human HEK293 cells assessed as inhibition of ERM phosphorylation at 10 uM incubated for 1 hr using LRRKtide as substrate in presence of sunitinib by immunoblot analysis; assay type: cell-based
In short: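 SDS lysates were run on 4–12% gels and immunoblotted for ERM phosphorylation with pan-phospho-ERM antibody (1 μg/ml, with 10 μg/ml LRRKtide in blocking milk/TBST).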

C[C@@H](N)[C@H]1CC[C@H](C(=O)Nc2ccncc2)CC1
residual activity [1]: 70%
inhibition [2]: 26%
inhibition [3]: 41%
residual activity [4]: 52%
residual activity [5]: 89%
inhibition [6]: 113%
inhibition [7]: 100%

O=S(=O)(c1cccc2cnccc12)N1CCCNCC1 [FASUDIL]
inhibition (Homo sapiens): 82%
residual activity [8]: 54%

CCN(CC)CCNC(=O)c1c(C)[nH]c(/C=C2\C(=O)Nc3ccc(F)cc32)c1C
inhibition [9]: Active
inhibition [10]: 46%

Cc1cncc2cccc(S(=O)(=O)N3CCCNC[C@@H]3C)c12
inhibition [11]: Active

CC1=C(C(=O)Nc2cc3cn[nH]c3cc2F)C(c2ccc(C(F)(F)F)cc2)CC(=O)N1 (stereo unspecified)
residual activity [12]: 106%
residual activity [13]: 111%
residual activity [14]: 104%
inhibition [15]: inactive
